# Residues, ends and D or L forms follow the SMILES beside them.
# Legend:
# pDNA = experiment: DLS and ζ-potential of peptide/pDNA polyplex; assay type: physicochemical
# Outline: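 Plasmid was pEGFP-C2 (4.7 kb), isolated from E. coli DH5α, with purity checked by A260/A280. It was mixed with peptide (0–25 μM) in Tris-HCl (10 mM, pH 7.4). Hydrodynamic size was measured by dynamic light scattering in a 1 cm quartz cuvette, alongside ζ-potential.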
# [1] = Polyplex stability against NaCl, agarose gel retardation; assay type: physicochemical; conditions: pDNA condensed with 25 μM peptide, NaCl treatment
# ctDNA = experiment: Hoechst; assay type: binding; conditions: Hoechst-bound ctDNA titrated with peptide, fluorescence at 460 nm
# L929 cells [2] = experiment: Cellular uptake of CF-labeled peptides by FACS; assay type: cell-based; conditions: 10 μM CF-labeled peptide, 6 h incubation
# Outline: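 L929 cells grown in DMEM with 10% FBS and 1% penicillin-streptomycin, seeded at 50×10^4 cells/well, and cultured 24 h. Treated 6 h with 10 μM carboxyfluorescein-labelled peptide. Washed with PBS (10 mM, pH 7.4), detached with 0.25% trypsin, pellet washed three times with PBS, then analysed by flow cytometry.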
# L929 cells [3] = experiment: Cellular uptake mechanism by FACS; assay type: cell-based
# [4] = tested on: plasmid DNA (pDNA, 4.7 kb); assay type: binding
structure (smiles),measurement,setting,value
C[C@H](N)C(=O)N[C@@H](C)C(=O)N[C@@H](CCCCN)C(=O)N[C@@H](CCCCN)C(=O)N[C@@H](C)C(=O)N[C@@H](C)C(=O)N[C@@H](C)C(=O)N[C@@H](CCCCN)C(=O)N[C@@H](CCCCN)C(=O)N[C@@H](C)C(=O)N[C@@H](C)C(=O)N[C@@H](C)C(=O)N[C@@H](CCCCN)C(=O)N[C@@H](CCCCN)C(=O)N[C@@H](C)C(=O)N[C@@H](C)C(=O)N[C@@H](C)C(=O)N[C@@H](CCCCN)C(=O)N[C@@H](CCCCN)C(=O)N[C@@H](C)C(N)=O [Ku-A4] (H-AAKKAAAKKAAAKKAAAKKA-NH2; N-terminus assumed),size of polyplex at higher peptide concentrations,"pDNA; DLS, pDNA in Tris-HCl 10 mM pH 7.4, higher peptide concentrations (up to 25 μM)",140 nm
same,ζ-potential of polyplex at 25 μM peptide,"pDNA; DNA 200 ng/mL, 25 μM peptide",+16.4 mV
same,NaCl concentration at which polyplex starts disassembling,[1],250 mM
same,peptide concentration for complete Hoechst displacement,ctDNA,10 µM
same,"cell penetration efficacy (cellular uptake, FACS)",L929 cells [2],superior cell penetration ability
same,inhibition of cellular uptake by macropinocytosis inhibitor amiloride,L929 cells [3],48%
same,reduction of peptide uptake by energy depletion with NaN3,L929 cells [3]; 0.1% NaN3 pre-incubated 1 h before peptide,38%
same,cellular uptake at 4 °C (reduced to),L929 cells [3]; 1 h pre-incubation at 4 °C then peptide 6 h at 4 °C,18%
same,peptide concentration for complete condensation of DNA (gel),[4],3 µM

# — PMC10739243 (ACS Bio & Med Chem Au, 2023)
